NPY Y1 blocker – NPY-Y1 (human) receptor antagonism | P25929 | HEK293-CNG Y1 cells, membrane potential fluorescence; NPY at EC95, then isoproterenol | inhibition, % at 3.6 µM | hit rate 1% among 200,000 | AID 1040;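 active = inhibition above the campaign mean inhibition of all tested compounds plus 3 SD, cut at about 20% in these data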;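 also: 0% = DMSO wells given NPY plus isoproterenol and 100% = isoproterenol alone without NPY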
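System: HEK293 cells with Y1 receptor plus CNG channel / Probe or stimulus: NPY 25 nM then isoproterenol 1 µM plus Ro 20-1724 25 µM / Compound: one concentration, 3.6 µM, in 0.4% DMSO / Schedule: compound incubation 1 h at room temperature, readout 45 min post-stimulation / Measured by: membrane potential fluorescence / Read-out: % inhibition of NPY effect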
EP2 antag – EP2 receptor (human) inhibition; AID 1422; C6 glioma cells expressing human EP2, cAMP TR-FRET; cells stimulated with saturating PGE2; inhibition, % at 25 µM; hit rate 0.52% among 260,000; P43116;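 active = percent inhibition above 40 after rounding to a whole number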;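 also: rat C6 glioma host cells with rolipram phosphodiesterase inhibitor present; the protocol text gives 20 µM as final concentration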
Target sequence (P43116 whole entry, looked up): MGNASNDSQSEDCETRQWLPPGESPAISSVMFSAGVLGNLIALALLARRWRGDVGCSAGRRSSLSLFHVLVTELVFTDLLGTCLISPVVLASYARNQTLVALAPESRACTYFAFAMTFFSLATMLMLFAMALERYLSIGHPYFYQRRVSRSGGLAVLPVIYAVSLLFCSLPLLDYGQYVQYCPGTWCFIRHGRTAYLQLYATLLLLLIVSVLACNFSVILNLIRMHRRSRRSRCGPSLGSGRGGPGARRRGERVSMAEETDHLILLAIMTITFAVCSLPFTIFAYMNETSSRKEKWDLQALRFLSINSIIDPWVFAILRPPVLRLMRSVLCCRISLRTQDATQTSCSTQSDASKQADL
NPY-Y1 PAM-ag – potentiators or agonists of human neuropeptide Y receptor Y1; activation, % at 3.6 µM; AID 1304; P25929; NPY-Y1 expressing cells, potentiator/agonist activation; hit rate 0.37% among 220,000; in the data active = activation above about 33%, passing the limit was not always enough;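 also: cells stimulated with NPY at EC10 then isoproterenol at EC100; 0% = low agonist plus stimulus and 100% = saturating agonist plus stimulus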
NPY-Y2 PAM-ag – human NPY-Y2 potentiation or agonism, primary screen; P49146; activation, % at 3.6 µM; cells expressing NPY-Y2, potentiator/agonist read-out; hit rate 0.45% among 220,000; in the data active = activation above about 27%;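 also: cells stimulated with NPY near EC25 plus isoproterenol at EC100; 0% = vehicle plus submaximal agonist and 100% = vehicle plus saturating agonist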
Target sequence (P49146 whole entry, looked up): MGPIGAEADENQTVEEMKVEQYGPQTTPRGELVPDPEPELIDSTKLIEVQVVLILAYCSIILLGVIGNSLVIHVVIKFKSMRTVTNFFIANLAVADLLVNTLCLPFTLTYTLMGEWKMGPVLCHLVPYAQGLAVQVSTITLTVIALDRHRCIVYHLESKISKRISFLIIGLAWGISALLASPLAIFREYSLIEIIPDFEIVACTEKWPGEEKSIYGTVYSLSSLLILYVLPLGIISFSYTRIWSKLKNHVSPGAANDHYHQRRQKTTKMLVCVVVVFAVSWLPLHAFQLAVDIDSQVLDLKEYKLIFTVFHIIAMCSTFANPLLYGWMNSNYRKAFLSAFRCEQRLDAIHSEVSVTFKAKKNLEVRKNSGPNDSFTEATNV
EP2 mod – EP2 receptor (human) modulation. induction, % at 25 µM. hit rate 0.83% among 260,000. AID 940. P43116. EP2-expressing cells, cAMP HTRF FRET, PGE2 co-stimulation;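 active = compounds whose cAMP rise, as percent of the full-agonist control response, exceeds 60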;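 also: rat C6 glioma line stably carrying human EP2 under a CMV promoter; the protocol text gives 20 µM as final concentration; 100% = response of wells given 1 µM PGE2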
NPY Y2 blocker – blocks the human neuropeptide Y Y2 receptor; hit rate 0.99% among 140,000; inhibition, % at 2.7 µM; NPY-Y2 expressing cells, antagonist mode; P49146; in the data active = inhibition above about 17%;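 also: 0% = vehicle with agonist challenge and 100% = reference antagonist with challenge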
NPY-Y1 antag ct – counter-screen for NPY-Y2 antagonists: human NPY-Y1 antagonism; hit rate 19% among 710; shares compounds with NPY Y2 blocker; cell-based NPY-Y1 antagonism counterscreen; inhibition, % at 3.6 µM; in the data active = inhibition above about 20%;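 also: cells challenged with NPY then isoproterenol with cAMP sensed through a CNG channel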
NPY2 antag conf – confirmation of human neuropeptide Y receptor Y2 antagonists. shares compounds with NPY Y2 blocker. HEK293 NPY-Y2 CNG channel, membrane potential fluorescence. inhibition, % at 2.8 µM. hit rate 32% among 710;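 active = mean inhibition of triplicate wells above the hit cutoff set in the primary screen, cut at about 17% in these data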;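 also: 0% = DMSO with NPY challenge and 100% = BIIE0246 high control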
Starred values were filed as active, the others as inactive; . = not tested or not shown. A selection: hits, their analogues and other compounds. The true share with any hit is near 2.8%.

SMILES | NPY Y1 blocker | EP2 antag | NPY-Y1 PAM-ag | NPY-Y2 PAM-ag | EP2 mod | NPY Y2 blocker | NPY-Y1 antag ct | NPY2 antag conf
CCc1nc2ccccc2c(C(=O)Nc2ccc(C)cc2)c1C | . | 12 | . | . | -8 | . | . | .
CCOC(=O)Cc1csc(SCC(=O)Nc2cc(Cl)ccc2Oc2ccccc2)n1 | 6 | 7 | 9 | -23 | 37 | 19* | 7 | 5
O=C(/C=C/c1ccc2c(c1)OCO2)NCCSCc1ccc(Cl)cc1Cl | 14 | . | -7 | -19 | -25 | 19* | 15 | 16
CN(C(=O)CN1CCN(c2ccc(F)cc2)CC1)C1CCCCC1 | . | 10 | . | . | -51 | . | . | .
CN(C)c1ccc(NC(=O)CN2CCC(O)(c3ccccc3)CC2)cc1 | 3 | 10 | 3 | -1 | 13 | . | . | .
CCN1CCN(CC(=O)n2c3c(c4ccccc42)CC(C)CC3)CC1 (stereo not drawn) | 12 | 15 | -29 | -39 | -26 | 12 | . | .
COc1cccc(OC)c1C(=O)N1CCC(n2nnc3ccccc3c2=O)CC1 | . | . | . | . | -27 | . | . | .
Cc1ccc(C2=Nc3ccccc3N=C(c3ccco3)C2)c(O)c1 | 4 | 12 | 8 | -6 | 32 | 4 | . | .
CC1CN(c2nc3c(c(=O)[nH]2)CCN(Cc2c(O)ccc4ccccc24)C3)CC(C)O1 (stereo not drawn) | . | . | . | . | -69 | . | . | .
CN(C)CCN1C(=O)CC[C@@]2(C)C1=CC[C@H]1[C@H]2CC[C@@]2(C)[C@H]1CC[C@]2(C)O | . | 50* | . | . | 6 | . | . | .
CCCCc1nc2ccccc2c(N)c1CCC (tested in a mixture with another compound) | 15 | 5 | -49 | 8 | 0 | 18* | 5 | 5
Cc1cccc(NC(=O)C(c2cccc([N+](=O)[O-])c2)N2CCCCC2)c1 (stereo not drawn) | 15 | 1 | -12 | -10 | 7 | 17* | 16 | 6
CC1CN(c2nc3c(c(=O)[nH]2)CCN(Cc2cc(Cl)ccc2O)C3)CC(C)O1 (stereo not drawn) | . | . | . | . | -73 | . | . | .
O=C1OCCC1Sc1nc2cc(Cl)ccc2s1 (stereo not drawn) | 16 | 11 | -21 | -24 | -15 | 23* | 10 | 12
OC12CCCCC1C(c1ccc3c(c1)OCO3)N(Cc1ccccc1F)CC2 (stereo not drawn) | 4 | . | -35 | -7 | 42 | 18* | 17 | 9
Cc1cc(C)n(Cc2ccccc2Cl)n1 | 2 | 10 | -1 | 1 | 9 | 2 | . | .
CC(C)CCOc1ccc(C2=NNC(=O)CC2)cc1 | 15 | 2 | -53 | -16 | 48 | 42* | 20* | 41*
COc1cc(NC(=O)CSc2nc3cc(C)cc(C)c3cc2C#N)cc(OC)c1 | . | 8 | . | . | 22 | . | . | .
c1ccc(Cc2nnc(-c3ccccc3)o2)cc1 | 10 | 7 | -32 | -12 | -1 | 135* | 9 | 19*
Cc1nn(Cc2ccccc2Cl)c(C)c1C(=O)NCCN1C(=O)S/C(=C\c2ccccc2)C1=O | -1 | 6 | 7 | 8 | 2 | 22* | 4 | 4
COc1ccc(-c2nnc3n2N=C(c2cccc(Br)c2)CS3)cc1OC | 2 | 2 | 2 | -1 | 34 | 19* | 4 | 9
Cc1ccc(-c2nnc3sc(C4COc5ccccc5O4)nn23)cc1 (stereo not drawn) | 1 | 6 | 6 | 0 | 25 | 18* | 19 | 15
O=C(OCCN1C(=O)c2cccc3c(N4CCOCC4)ccc(c23)C1=O)c1cccc(Cl)c1 | 2 | 3 | 6 | 1 | -7 | 20* | 29* | 40*
Cc1cc(C)n(-c2nc(Nc3ccccc3C(F)(F)F)nc(-n3nc(C)cc3C)n2)n1 | 4 | 16 | -19 | -2 | -10 | 19* | 10 | 7
O=C(c1cccs1)N1CCC(n2nnc3ccccc3c2=O)CC1 | . | 5 | . | . | -18 | . | . | .
SMILES | NPY Y1 blocker | EP2 antag | NPY-Y1 PAM-ag | NPY-Y2 PAM-ag | EP2 mod | NPY Y2 blocker | NPY-Y1 antag ct | NPY2 antag conf
Cc1cc(C(=O)CSc2nnc(-c3cccs3)o2)c(C)n1-c1ccccc1 | 0 | 14 | -9 | 2 | 46 | 20* | 16 | 12
COc1cc(-c2cc(C(=O)Nc3c(Cl)cc(Cl)cc3Cl)c3ccccc3n2)cc(OC)c1OC | 0 | 5 | -34 | -24 | 0 | 40* | 49* | 73*
CCOc1ccc2[nH]c(=O)c(CN(Cc3ccco3)S(=O)(=O)c3cc(Cl)ccc3C)cc2c1 | . | 1 | . | . | 15 | . | . | .
COc1ccc(NC(=O)C2CCC(C(C)(C)C)CC2)cc1S(=O)(=O)N1CCCCC1 (stereo not drawn) | -1 | 3 | -26 | 1 | 15 | 21* | 6 | 3
CCC(=O)N1CCN(c2ccccc2NC(=O)Cc2ccc(Cl)cc2)CC1 | 9 | -3 | -10 | -15 | -7 | 12 | . | .
CCc1nn(CC(=O)NC2CCC2)c(=O)c2cc3sc(C)cc3n12 | . | . | . | . | -18 | . | . | .
CC(C)c1cc(C(=O)Nc2cccc(C(F)(F)F)c2)no1 | 2 | 3 | -27 | -9 | -18 | 4 | . | .
O=C(COC(=O)/C=C/c1cccc(Cl)c1)Nc1ccccc1-c1ccccc1 | 7 | 4 | -13 | -1 | -40 | 19* | 21* | 30*
O=C1CC[C@@H](NCc2ccnc(N3CCCC3)n2)[C@H](c2cc(F)cc(F)c2)N1 | . | 3 | . | . | -16 | . | . | .
CCOC(=O)c1cc(-c2ccccc2)sc1NC(=O)CC | 1 | 8 | -28 | -5 | 23 | 21* | 1 | 0
O=C(Nc1ccccc1)c1ccc(-c2ccc(Br)cc2)o1 | 14 | 15 | -43 | -51 | -6 | 29* | 10 | 13
COc1ccc(-c2nnc3sc(C(C)N4C(=O)c5ccccc5C4=O)nn23)cc1 (stereo not drawn) | 8 | 9 | -33 | -30 | 17 | 21* | 18 | 29*
CCc1nc2sc(C(C)=O)c(N)c2c2c1CCCC2 | . | 6 | 6 | -17 | 32 | . | . | .
COc1ccc(Cl)cc1NC(=O)CN1CCC(n2cnc3cccnc32)CC1 | . | . | . | . | -42 | . | . | .
CCC1Oc2ccc(C)cc2N(CC(=O)NCCC2=CCCCC2)C1=O (stereo not drawn) | 8 | 6 | 5 | 5 | 22 | 19* | 14 | 12
Cc1ccccc1/C=N/NC(=O)Cn1cnc([N+](=O)[O-])n1 | 7 | 6 | 111* | 11 | 8 | 1 | . | .
Cc1cc(C(F)F)n2nc(C(=O)Nc3c(C)nn(Cc4ccccc4Cl)c3C)nc2n1 | . | 7 | . | . | -5 | . | . | .

Bioassay records from PubChem.
